Experimental findings from ChEMBL document CHEMBL2203175, “Discovery and optimization of sulfonyl acrylonitriles as selective, covalent inhibitors of protein phosphatase methylesterase-1” (J Med Chem, 2011) are described below.

The source made the active and inactive calls. The calls are words filed in the database; no cut-off is given here.

The target of test [1] is S-formylglutathione hydrolase (Homo sapiens) (UniProt P10768). Nature of the test: Inhibition of ESD binding to FP-biotin in [12C][14N]-lysine, arginine and [13C6][15N2]-lysine, arginine labeled HEK293T cells at 20 uM after 1 hr by isotopic activity-based protein profiling-MudPIT assay. Particulars: HEK-293T. In kind it is cell-based. The method in brief:
(§1)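 SILAC HEK 293T: light cells (12C14N-Lys/Arg) treated with compound, heavy cells (13C6 15N2-Lys/Arg) with DMSO, 1 h at 37 °C. Proteomes were mixed 1:1 (0.5 mg each) and labeled with FP-biotin (5 μM, 1 h, 25 °C), then streptavidin-enriched, digested on bead with trypsin, and run by MudPIT. Light/heavy ratios were normalized to a DMSO/DMSO control. Only SHs with ≥2 quantifiable peptides were kept; mean ± SEM across peptides.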

Test [2] addresses T1, Protein phosphatase methylesterase 1 (Homo sapiens) (UniProt Q9Y570).
T1 sequence (whole entry): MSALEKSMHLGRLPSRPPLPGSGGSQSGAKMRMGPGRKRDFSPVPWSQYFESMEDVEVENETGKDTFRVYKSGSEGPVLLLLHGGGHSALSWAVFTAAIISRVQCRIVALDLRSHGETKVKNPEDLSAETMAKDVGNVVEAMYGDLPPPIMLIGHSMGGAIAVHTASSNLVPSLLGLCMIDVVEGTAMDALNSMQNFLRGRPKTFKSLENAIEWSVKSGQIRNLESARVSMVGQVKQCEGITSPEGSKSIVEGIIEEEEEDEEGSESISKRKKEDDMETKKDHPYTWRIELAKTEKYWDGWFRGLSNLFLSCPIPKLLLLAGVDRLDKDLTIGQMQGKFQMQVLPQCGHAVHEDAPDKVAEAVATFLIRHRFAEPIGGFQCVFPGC
The following applies: HEK-293T, 20 uM.

Test [3] addresses T1, Protein phosphatase methylesterase 1 (Homo sapiens). Particulars: HEK-293T, 20 uM. The source holds these as a separate data set.
The target in test [4] is Lysosomal thioesterase PPT2 (Homo sapiens) (UniProt Q9UMR5). As to the kind of experiment: Inhibition of PPT2 binding to FP-biotin in [12C][14N]-lysine, arginine and [13C6][15N2]-lysine, arginine labeled HEK293T cells at 20 uM after 1 hr by isotopic activity-based protein profiling-MudPIT assay. It is filed as cell-based. The following applies: HEK-293T. The method in brief: as §1

Test [5] deals with Retinoid-inducible serine carboxypeptidase (Homo sapiens) (UniProt Q9HB40). As to the kind of experiment: Inhibition of SCPEP1 binding to FP-biotin in [12C][14N]-lysine, arginine and [13C6][15N2]-lysine, arginine labeled HEK293T cells at 20 uM after 1 hr by isotopic activity-based protein profiling-MudPIT assay. It is filed as cell-based. The following applies: HEK-293T. The method in brief: as §1

Test [6] addresses sn-1-specific diacylglycerol lipase ABHD11 (Homo sapiens) (UniProt Q8NFV4). Nature of the test: Inhibition of ABHD11 binding to FP-biotin in [12C][14N]-lysine, arginine and [13C6][15N2]-lysine, arginine labeled HEK293T cells at 20 uM after 1 hr by isotopic activity-based protein profiling-MudPIT assay. It is filed as cell-based. Particulars: HEK-293T. The method in brief:
as §1

In test [7] the target is Lysophospholipase-like protein 1 (Homo sapiens) (UniProt Q5VWZ2). As to the kind of experiment: Inhibition of LYPLAL1 binding to FP-biotin in [12C][14N]-lysine, arginine and [13C6][15N2]-lysine, arginine labeled HEK293T cells at 20 uM after 1 hr by isotopic activity-based protein profiling-MudPIT assay. In kind it is cell-based. The following applies: HEK-293T. The method in brief: as §1

For test [8], the target named is Lysosomal Pro-X carboxypeptidase (Homo sapiens) (UniProt P42785). Nature of the test: Inhibition of PRCP binding to FP-biotin in[12C][14N]-lysine, arginine and [13C6][15N2]-lysine, arginine labeled HEK293T cells at 20 uM after 1 hr by isotopic activity-based protein profiling-MudPIT assay. It is filed as cell-based. The following applies: HEK-293T. The method in brief:
as §1

In test [9] the target is Neutral cholesterol ester hydrolase 1 (Homo sapiens) (UniProt Q6PIU2). Nature of the test: Inhibition of AADACL1 binding to FP-biotin in [12C][14N]-lysine, arginine and [13C6][15N2]-lysine, arginine labeled HEK293T cells at 20 uM after 1 hr by isotopic activity-based protein profiling-MudPIT assay. In kind it is cell-based. The following applies: HEK-293T. The method in brief: as §1

Test [10] concerns the target Alpha/beta hydrolase domain-containing protein 17B (Homo sapiens) (UniProt Q5VST6). Nature of the test: Inhibition of FAM108B1 binding to FP-biotin in [12C][14N]-lysine, arginine and [13C6][15N2]-lysine, arginine labeled HEK293T cells at 20 uM after 1 hr by isotopic activity-based protein profiling-MudPIT assay. The following applies: HEK-293T. In kind it is cell-based. The method in brief:
as §1

The target of test [11] is Dipeptidyl peptidase 9 (Homo sapiens) (UniProt Q86TI2). As to the kind of experiment: Inhibition of DPP9 binding to FP-biotin in[12C][14N]-lysine, arginine and [13C6][15N2]-lysine, arginine labeled HEK293T cells at 20 uM after 1 hr by isotopic activity-based protein profiling-MudPIT assay. The following applies: HEK-293T. It is filed as cell-based. The method in brief:
as §1

For test [12], the target named is Patatin-like phospholipase domain-containing protein 6 (Homo sapiens) (UniProt Q8IY17). As to the kind of experiment: Inhibition of PNPLA6 binding to FP-biotin in [12C][14N]-lysine, arginine and [13C6][15N2]-lysine, arginine labeled HEK293T cells at 20 uM after 1 hr by isotopic activity-based protein profiling-MudPIT assay. In kind it is cell-based. The following applies: HEK-293T. The method in brief: as §1

Test [13] addresses Cytosolic phospholipase A2 (Homo sapiens) (UniProt P47712). As to the kind of experiment: Inhibition of PLA2G4A binding to FP-biotin in [12C][14N]-lysine, arginine and [13C6][15N2]-lysine, arginine labeled HEK293T cells at 20 uM after 1 hr by isotopic activity-based protein profiling-MudPIT assay. It is filed as cell-based. The following applies: HEK-293T. The method in brief: as §1

In test [14] the target is Phosphatidylserine lipase ABHD16A (Homo sapiens) (UniProt O95870). As to the kind of experiment: Inhibition of BAT5 binding to FP-biotin in [12C][14N]-lysine, arginine and [13C6][15N2]-lysine, arginine labeled HEK293T cells at 20 uM after 1 hr by isotopic activity-based protein profiling-MudPIT assay. Particulars: HEK-293T. In kind it is cell-based. The method in brief:
as §1

The target in test [15] is Fatty acid synthase (Homo sapiens) (UniProt P49327). Nature of the test: Inhibition of FASN binding to FP-biotin in [12C][14N]-lysine, arginine and [13C6][15N2]-lysine, arginine labeled HEK293T cells at 20 uM after 1 hr by isotopic activity-based protein profiling-MudPIT assay. The following applies: HEK-293T. In kind it is cell-based. The method in brief: as §1
Test [16] deals with Lysosomal phospholipase A and acyltransferase (Homo sapiens) (UniProt Q8NCC3). Nature of the test: Inhibition of LYPLA3 binding to FP-biotin in [12C][14N]-lysine, arginine and [13C6][15N2]-lysine, arginine labeled HEK293T cells at 20 uM after 1 hr by isotopic activity-based protein profiling-MudPIT assay. In kind it is cell-based. The following applies: HEK-293T. The method in brief: as §1

Test [17] deals with Testis-expressed protein 30 (Homo sapiens) (UniProt Q5JUR7). Nature of the test: Inhibition of C13orf27 binding to FP-biotin in [12C][14N]-lysine, arginine and [13C6][15N2]-lysine, arginine labeled HEK293T cells at 20 uM after 1 hr by isotopic activity-based protein profiling-MudPIT assay. Particulars: HEK-293T. In kind it is cell-based. The method in brief:
as §1

Test [18] concerns the target Lysosomal protective protein (Homo sapiens) (UniProt P10619). As to the kind of experiment: Inhibition of CTSA binding to FP-biotin in [12C][14N]-lysine, arginine and [13C6][15N2]-lysine, arginine labeled HEK293T cells at 20 uM after 1 hr by isotopic activity-based protein profiling-MudPIT assay. It is filed as cell-based. The following applies: HEK-293T. The method in brief:
as §1

Sequence of Dipeptidyl peptidase 9 (Homo sapiens) (Q86TI2 2-863 limits assumed): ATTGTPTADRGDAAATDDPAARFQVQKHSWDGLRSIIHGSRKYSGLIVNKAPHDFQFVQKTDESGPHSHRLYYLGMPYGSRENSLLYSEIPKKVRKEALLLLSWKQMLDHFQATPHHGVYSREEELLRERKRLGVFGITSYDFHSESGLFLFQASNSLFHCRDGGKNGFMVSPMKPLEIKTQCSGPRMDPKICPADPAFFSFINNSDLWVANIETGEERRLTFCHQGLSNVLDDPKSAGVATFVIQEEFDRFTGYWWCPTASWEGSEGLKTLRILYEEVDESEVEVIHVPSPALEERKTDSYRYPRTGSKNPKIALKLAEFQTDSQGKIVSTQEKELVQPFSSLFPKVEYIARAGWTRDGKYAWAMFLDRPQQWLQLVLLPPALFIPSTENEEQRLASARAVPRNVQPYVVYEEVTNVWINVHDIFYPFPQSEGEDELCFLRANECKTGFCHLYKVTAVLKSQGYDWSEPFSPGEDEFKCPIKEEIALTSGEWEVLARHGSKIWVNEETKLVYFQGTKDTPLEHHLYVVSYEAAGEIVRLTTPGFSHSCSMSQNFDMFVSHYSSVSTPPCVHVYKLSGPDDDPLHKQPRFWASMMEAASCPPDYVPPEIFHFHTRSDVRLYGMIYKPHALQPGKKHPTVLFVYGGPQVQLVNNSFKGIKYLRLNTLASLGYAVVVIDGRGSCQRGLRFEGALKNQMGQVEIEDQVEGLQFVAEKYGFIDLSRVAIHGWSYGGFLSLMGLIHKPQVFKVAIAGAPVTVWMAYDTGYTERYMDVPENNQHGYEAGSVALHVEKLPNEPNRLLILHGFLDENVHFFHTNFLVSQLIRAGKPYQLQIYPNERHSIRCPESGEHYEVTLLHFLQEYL
Sequence of Neutral cholesterol ester hydrolase 1 (Homo sapiens) (Q6PIU2 whole entry): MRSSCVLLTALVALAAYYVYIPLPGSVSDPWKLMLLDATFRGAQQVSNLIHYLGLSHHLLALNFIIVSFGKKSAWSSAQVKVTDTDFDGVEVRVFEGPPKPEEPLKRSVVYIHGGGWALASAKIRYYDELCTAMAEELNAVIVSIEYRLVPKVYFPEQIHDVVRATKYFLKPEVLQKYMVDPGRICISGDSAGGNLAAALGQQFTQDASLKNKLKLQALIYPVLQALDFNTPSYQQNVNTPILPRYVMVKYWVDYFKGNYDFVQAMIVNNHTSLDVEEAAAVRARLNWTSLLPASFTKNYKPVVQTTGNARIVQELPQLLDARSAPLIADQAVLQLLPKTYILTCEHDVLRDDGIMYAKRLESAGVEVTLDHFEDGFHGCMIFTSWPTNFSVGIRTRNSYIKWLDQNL
Sequence of Patatin-like phospholipase domain-containing protein 6 (Homo sapiens) (Q8IY17 whole entry, the tested form may be a part): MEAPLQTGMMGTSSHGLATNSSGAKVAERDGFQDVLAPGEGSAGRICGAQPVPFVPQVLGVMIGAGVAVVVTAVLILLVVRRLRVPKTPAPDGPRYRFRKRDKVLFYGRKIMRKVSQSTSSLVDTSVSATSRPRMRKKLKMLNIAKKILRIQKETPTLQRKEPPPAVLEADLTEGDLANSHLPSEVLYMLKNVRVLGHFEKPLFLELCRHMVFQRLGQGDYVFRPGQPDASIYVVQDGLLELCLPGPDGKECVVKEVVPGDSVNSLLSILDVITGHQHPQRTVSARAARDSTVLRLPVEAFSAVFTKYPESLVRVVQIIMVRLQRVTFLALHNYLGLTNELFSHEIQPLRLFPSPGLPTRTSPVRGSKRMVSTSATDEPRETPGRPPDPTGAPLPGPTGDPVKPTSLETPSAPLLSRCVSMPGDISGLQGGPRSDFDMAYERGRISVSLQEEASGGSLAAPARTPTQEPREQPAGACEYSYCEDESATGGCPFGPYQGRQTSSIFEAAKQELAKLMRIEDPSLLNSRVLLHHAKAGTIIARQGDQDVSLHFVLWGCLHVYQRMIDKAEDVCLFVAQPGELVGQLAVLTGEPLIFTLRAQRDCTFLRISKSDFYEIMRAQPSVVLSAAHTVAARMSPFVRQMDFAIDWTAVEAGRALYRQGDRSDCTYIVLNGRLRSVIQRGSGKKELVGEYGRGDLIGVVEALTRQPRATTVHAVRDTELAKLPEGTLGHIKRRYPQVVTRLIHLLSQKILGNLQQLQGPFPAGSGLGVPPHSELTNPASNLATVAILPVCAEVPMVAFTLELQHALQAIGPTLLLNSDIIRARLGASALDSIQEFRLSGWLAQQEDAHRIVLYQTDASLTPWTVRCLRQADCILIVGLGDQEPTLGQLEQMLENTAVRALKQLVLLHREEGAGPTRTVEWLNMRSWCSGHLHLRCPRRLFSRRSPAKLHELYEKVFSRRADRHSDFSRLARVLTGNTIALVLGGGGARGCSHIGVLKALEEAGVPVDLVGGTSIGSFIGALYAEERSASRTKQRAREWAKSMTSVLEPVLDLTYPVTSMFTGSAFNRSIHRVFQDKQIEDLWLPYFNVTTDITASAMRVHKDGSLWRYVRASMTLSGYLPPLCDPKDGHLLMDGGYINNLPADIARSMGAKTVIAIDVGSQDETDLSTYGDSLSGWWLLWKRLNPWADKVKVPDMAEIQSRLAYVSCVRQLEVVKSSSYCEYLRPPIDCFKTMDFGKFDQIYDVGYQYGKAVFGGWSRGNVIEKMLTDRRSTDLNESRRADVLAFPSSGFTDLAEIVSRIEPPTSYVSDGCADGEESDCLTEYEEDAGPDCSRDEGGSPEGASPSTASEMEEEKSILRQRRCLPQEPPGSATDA
Sequence of Testis-expressed protein 30 (Homo sapiens) (Q5JUR7 whole entry): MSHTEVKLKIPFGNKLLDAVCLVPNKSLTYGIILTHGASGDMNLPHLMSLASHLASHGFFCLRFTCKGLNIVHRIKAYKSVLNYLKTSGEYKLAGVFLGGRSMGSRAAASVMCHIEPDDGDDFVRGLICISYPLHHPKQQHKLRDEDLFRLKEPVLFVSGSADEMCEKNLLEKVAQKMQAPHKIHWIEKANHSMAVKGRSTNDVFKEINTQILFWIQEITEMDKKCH
Sequence of Retinoid-inducible serine carboxypeptidase (Homo sapiens) (Q9HB40 whole entry): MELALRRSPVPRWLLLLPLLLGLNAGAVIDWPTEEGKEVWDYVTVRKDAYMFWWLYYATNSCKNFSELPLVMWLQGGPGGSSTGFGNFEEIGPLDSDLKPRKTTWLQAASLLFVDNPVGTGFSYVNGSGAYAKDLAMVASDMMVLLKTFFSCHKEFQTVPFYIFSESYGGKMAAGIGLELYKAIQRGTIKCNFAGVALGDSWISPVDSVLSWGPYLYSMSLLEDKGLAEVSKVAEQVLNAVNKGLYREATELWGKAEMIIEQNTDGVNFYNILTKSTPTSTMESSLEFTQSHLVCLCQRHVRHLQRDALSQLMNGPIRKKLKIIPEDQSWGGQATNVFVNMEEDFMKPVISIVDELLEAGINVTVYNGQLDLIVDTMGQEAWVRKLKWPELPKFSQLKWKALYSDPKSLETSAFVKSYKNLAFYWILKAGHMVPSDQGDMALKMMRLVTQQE
Sequence of Lysosomal Pro-X carboxypeptidase (Homo sapiens) (P42785 whole entry): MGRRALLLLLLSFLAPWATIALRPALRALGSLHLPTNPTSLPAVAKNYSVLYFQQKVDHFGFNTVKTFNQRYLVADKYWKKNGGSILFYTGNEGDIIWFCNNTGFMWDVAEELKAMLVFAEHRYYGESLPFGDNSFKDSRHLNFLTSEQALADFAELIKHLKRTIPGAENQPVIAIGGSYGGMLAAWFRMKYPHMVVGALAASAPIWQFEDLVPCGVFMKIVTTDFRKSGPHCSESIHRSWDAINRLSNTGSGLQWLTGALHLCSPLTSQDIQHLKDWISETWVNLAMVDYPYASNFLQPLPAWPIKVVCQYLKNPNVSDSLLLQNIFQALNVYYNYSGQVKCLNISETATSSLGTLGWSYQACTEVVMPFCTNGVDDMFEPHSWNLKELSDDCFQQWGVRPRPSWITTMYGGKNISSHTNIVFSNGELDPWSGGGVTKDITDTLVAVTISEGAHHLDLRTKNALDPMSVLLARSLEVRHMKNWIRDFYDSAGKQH
Sequence of Lysosomal thioesterase PPT2 (Homo sapiens) (Q9UMR5 whole entry): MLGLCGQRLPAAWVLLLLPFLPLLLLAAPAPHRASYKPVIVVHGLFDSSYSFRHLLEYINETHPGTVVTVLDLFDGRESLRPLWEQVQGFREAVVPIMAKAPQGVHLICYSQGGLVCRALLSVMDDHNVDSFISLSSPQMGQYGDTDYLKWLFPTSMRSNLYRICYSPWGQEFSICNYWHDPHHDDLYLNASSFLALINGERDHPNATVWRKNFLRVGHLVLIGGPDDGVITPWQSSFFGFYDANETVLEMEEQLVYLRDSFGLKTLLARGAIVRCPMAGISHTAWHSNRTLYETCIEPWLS
Sequence of Alpha/beta hydrolase domain-containing protein 17B (Homo sapiens) (Q5VST6 whole entry, the tested form may be a part): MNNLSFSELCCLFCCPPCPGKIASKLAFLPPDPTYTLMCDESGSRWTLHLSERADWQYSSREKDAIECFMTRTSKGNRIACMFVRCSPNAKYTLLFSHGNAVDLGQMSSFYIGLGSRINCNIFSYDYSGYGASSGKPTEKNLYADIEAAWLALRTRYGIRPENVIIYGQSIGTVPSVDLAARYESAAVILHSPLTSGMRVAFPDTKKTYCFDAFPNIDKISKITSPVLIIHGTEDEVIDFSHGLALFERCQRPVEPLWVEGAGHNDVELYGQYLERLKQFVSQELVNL
Sequence of Lysosomal protective protein (Homo sapiens) (P10619 29-326 limits assumed): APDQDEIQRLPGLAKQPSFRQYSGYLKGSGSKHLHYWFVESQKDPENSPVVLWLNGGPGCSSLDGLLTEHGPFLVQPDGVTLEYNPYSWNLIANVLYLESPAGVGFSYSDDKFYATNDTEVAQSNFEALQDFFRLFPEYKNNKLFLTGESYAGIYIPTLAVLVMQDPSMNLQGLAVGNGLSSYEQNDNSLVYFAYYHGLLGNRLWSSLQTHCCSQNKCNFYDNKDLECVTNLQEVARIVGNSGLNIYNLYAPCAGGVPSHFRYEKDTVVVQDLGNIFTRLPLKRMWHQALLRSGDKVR
Sequence of Lysosomal protective protein (Homo sapiens) (P10619 327-480 limits assumed): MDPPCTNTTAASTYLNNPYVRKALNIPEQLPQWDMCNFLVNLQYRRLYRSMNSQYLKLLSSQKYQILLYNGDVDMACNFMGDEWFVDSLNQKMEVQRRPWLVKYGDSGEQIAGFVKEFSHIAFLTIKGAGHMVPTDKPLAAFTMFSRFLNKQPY

`N#C/C(=C\c1cccn1S(=O)(=O)c1cccc([N+](=O)[O-])c1)S(=O)(=O)c1ccc(F)cc1`: the inhibition entry in test [1], in [4], in [5], in test [6], in test [7] and in test [8] was “inactive” each time. In addition, the inhibition result in test [9], in test [10], in test [11], in test [12], in test [13] and in test [14] was “inactive” each time. Also, the inhibition entry in test [15], in [16], in [17] and in test [18] was “inactive” throughout. Further, the inhibition result in test [2] and in test [3] was “Active” each time.
